Cneo AK release: causes C. neoformans cell lysis; 360,000 tested, 0.2% active; lysis activity, % at 15 µM; AID 651654; adenylate kinase release luminescence, 4 h; normalised: neutral wells 0, clomiphene wells 100;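 active = mean lysis activity across replicates of at least 80%, whatever share of replicates individually reach that level; inactive = mean lysis activity below 80%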
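Assay system: C. neoformans cells. Amount: yeast cell density of 5 × 10^6 cells/mL. Technique: AK luminescence. Buffer or medium: YPD. Times: static 4 h at 37 °C with compound, 1 h detection. Dosing: single-point compound dose. Read-out: lysis from increased AK signal.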
rRNA inh HTS: inhibits bacterial ribosomal RNA function over humanized ribosomes; E. coli WT GFP vs humanized-ribosome RFP mutants, fluorescence, 24 h; hits give low values; DMSO median 0, no signal -100; GFP signal change (wild-type ribosome), % (test concentration not listed); 350,000 tested, 1.6% active; AID 720706;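 active = significant combined selectivity score with lowered wild-type GFP, culture density cut under 30%, mutant RFP and density less affected; inactive = any of these conditions unmet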
CFTR F508del cor: CFTR F508del correction in bronchial cells; 350,000 tested, 0.36% active; activity (quench increase), % at 7.58 µM; AID 720511; CFBE cells, YFP halide quenching; stimulated with forskolin plus potentiator P3; % fluorescence drop versus neutral controls;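 active = mean added fluorescence quench of at least 8% versus neutral control, with both replicates also reaching 8%; inconclusive = only one of the mean or replicate conditions met; inactive = mean below 8% and not both replicates reaching 8%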;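 also: cells transiently co-express mutant CFTR-F508del with the halide-sensitive YFP; corrector assay measuring rescue of mutant channel to the surface after 24 h compound exposure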
miR122 inh: miR-122 inhibition in Huh7 cells; Huh7 miR-122 Renilla luciferase sensor, 48 h; neutral wells = 0, positive control = 100; activation (reporter increase), % at 12.5 µM; 340,000 tested, 0.3% active; AID 602342;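 active = mean replicate activation score at least 90 and every replicate individually at or above 90; inconclusive = only one of the two criteria met; inactive = neither criterion met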;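 also: higher luciferase means less miR-122 activity so hits act as miR-122 inhibitors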
INS-1E GSIS act: primary screen for activators of insulin secretion dependent on glucose, INS-1E cells, GLuc reporter luminescence; activation, % at 16.6 µM; AID 743287; 370,000 tested, 0.61% active; INS-1E GLuc reporter insulin secretion, 2-3 h;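 active = lowest replicate activation of at least 40%, so every replicate reaches that level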;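 also: 0% = median of neutral control wells and 100% = median of IBMX positive control wells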
HIV Env fusion: blocks HIV Env-driven cell-cell fusion | 360,000 tested, 1.1% active | inhibition, % at 12.3 µM | HeLa-JRFL Env/CEM21 cell fusion, luciferase;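 active = mean replicate inhibition score of at least 50 and every replicate individually at or above 50; inconclusive = only one of the two criteria met; inactive = mean below 50 and not all replicates reaching 50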;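 also: 0% = plate neutral controls and 100% = maraviroc near 300 nM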
HepG2 tox: kills or reduces viability of HepG2 cells; ATP luminescence, 72 h; 30 tested, under 10 active; activity change, negative = cytotoxicity, unspecified at 26 µM; shares compounds with rRNA inh HTS; AID 743480;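 active = compounds whose fitted half-maximal signal-loss concentration is at most twice their highest valid dose; inconclusive = flat curve with 30 to 70% signal loss, or poor fit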
AID977621: growth inhibition of wild-type GFP E. coli, dose response, H69 mutant RFP, cherry-pick | shares compounds with rRNA inh HTS | E. coli wild-type GFP strain growth, fluorescence, 24 h | activity change, negative = inhibition at 50 µM | 1,900 tested, under 10 active | AID 977621;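 active = Wild-type ribosome reporter drop at least double the humanized mutant ribosome reporter drop, growth loss under a set limit; inconclusive = no clear call, values can overlap the other calls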;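 also: wild-type GFP and H69 mutant RFP strains grown together 50/50 in each well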
AID977628: E. coli growth inhibition, wild-type GFP versus h24 humanized RFP strain, dose response, h24 mutant RFP vs wild-type GFP, cherry-pick; 1,900 tested, under 10 active; E. coli WT GFP strain growth, fluorescence, 24 h; activity change, negative = inhibition at 50 µM; shares compounds with rRNA inh HTS;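 active = compound lowering the normal-ribosome reporter at least twice as much as the humanized-ribosome reporter, growth loss under a set limit; inconclusive = no clear call, values can overlap the other calls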;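 also: wild-type GFP and h24 humanized RFP strains co-cultured 1 to 1 per well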
The depositor's hits bear a star; ? = inconclusive; nt = no result shown; [ ] = dose if it differs, or a comment. Shown are actives, neighbours in structure and some others; about 3.1% of the full set was active somewhere.

SMILES	Cneo AK release	rRNA inh HTS	CFTR F508del cor	miR122 inh	INS-1E GSIS act	HIV Env fusion	AID977621	AID977628	others
Cc1ccc(-c2ccc3c(c2)O[C@@H](CN(C)Cc2cccc(C(=O)O)c2)[C@H](C)CN([C@@H](C)CO)S3(=O)=O)cc1	1.9	-18.2*	3.7	-2.6[16.7 µM]	-19.4	8.7[16.7 µM]	nt	?
C[C@H](CO)N1C[C@H](C)[C@@H](CN(C)Cc2ccccc2)OCCCC[C@H](C)Oc2ccc(NC(=O)Nc3ccc(C(F)(F)F)cc3)cc2C1=O	-16.0	nt	4.5	-17.8[16.7 µM]	26.5	8.6[16.7 µM]	nt	nt
COC(=O)c1c(NC(=O)CCC(=O)O)sc(Cc2ccccc2)c1C	0.2	-37.8*	-0.1	-17.5	23.5	13.8	nt	nt	HepG2 tox=13.2
COc1cc(C(=O)N/N=C(\C)c2ccccn2)cc(OC)c1OC	3.5	6.3	1.1	-4.3	13.1	-17.2	nt	nt
Clc1ccc(-c2c[n+](Cc3ccc(Cl)cc3Cl)c3n2CCCCC3)cc1	nt	-50.9	?	nt	-21.9	20.4	nt	nt
COc1ccc(Nc2oc(-c3ccco3)nc2S(=O)(=O)c2ccc(F)cc2)cc1	-1.8	-28.7*	-1.4	-20.8	0.6	-22.5	nt	nt	HepG2 tox=8.32
COC(=O)[C@@H]1[C@@H](CO)[C@@H]2Cn3c(ccc(/C=C/c4ccccc4)c3=O)[C@@H]2N1C(=O)CC1CC1	nt	-3.5	-0.5	-5.2[16.7 µM]	0.4	nt	nt	nt
CC(C)(C)c1ccc(S(=O)(=O)NCc2ccc(C(=O)NCc3ccccn3)cc2)cc1	nt	-25.5*	nt	nt	-6.5	31.7	-4.96	-16.8
Cc1cc(N/N=C/c2ccccc2Cl)nc(NCc2ccccc2)n1	nt	nt	nt	nt	-11.3	nt	nt	nt
Cc1cc(C)c(NC(=O)C(C)c2cccc(C(=O)c3ccccc3)c2)c(C)c1 (centres undefined)	nt	-17.3*	1.1	-1.9	-8.5	nt	-2.72	nt
CCN(CC(=O)NCc1ccc(F)cc1)C(=O)c1ccc(C(=O)c2ccccc2)cc1	-1.5	-12.4	-7.1	nt	-31.0	-5.4	nt	nt
C[C@@H]1CCCCO[C@@H](CN(C)S(=O)(=O)c2cccs2)[C@H](C)CN([C@H](C)CO)C(=O)c2cc(N(C)C)ccc2O1	nt	-0.9	2.2	-7.1[16.7 µM]	-6.0	-9.5[16.7 µM]	nt	nt
CCc1nnc(NS(=O)(=O)c2ccc(NC(=O)c3cc(Cl)ccc3[N+](=O)[O-])cc2)s1	3.9	-20.9*	0.4	1.0	3.8	2.7	-17.8	nt
O=C(N/N=C/C(Br)=C/c1ccccc1)C1CC1	nt	-19.0	-1.8	nt	nt	-19.4	nt	nt
Cc1cccc(NC(=O)c2cc([N+](=O)[O-])ccc2NCC2CCCO2)n1 (centres undefined)	nt	-21.7	1.4	nt	7.6	-14.9	nt	nt
Nc1[nH]c(C(=O)c2ccccc2)c(-c2ccc3c(c2)OCO3)c1C(=O)NCCc1c[nH]c2ccccc12	nt	-14.8*	-0.1	nt	nt	-5.5	?	nt
CCCC(=O)N1CCc2cc(OC)c(OC)cc2C1COc1ccccc1OC (centres undefined)	-1.2	-0.2	-1.7	-0.5	4.4	12.3	nt	nt
CS(=O)(=O)N1CC2CCCN2c2ccc(C(F)(F)F)cc21 (centres undefined)	1.5	-32.5*	-0.8	-0.2	-24.5	1.7	-1.43	-2.84
CC1(Cc2ccccc2C#N)C(=O)Nc2cc(-c3ccccc3Cl)ccc21 (centres undefined)	-1.1	-11.1*	2.4	-3.1	-48.6	56.5*	nt	nt	HepG2 tox=8.46
